This is a sample that favours compounds with a hit; in the whole collection about 4.3% have one here.
MC4R antag cAMP – human MC4R antagonism in cAMP assay; P32245; MC4R-expressing cells, MTII-stimulated cAMP, LANCE TR-FRET; inhibition, % at 6.5 µM; hit rate 0.48% among 360,000; AID 540295;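 active means inhibition above its plate's cutoff, the mean of tested wells on that plate plus 3 SD, cut at about 29% in these data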;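 further: 0% = Melanotan II alone and 100% = Melanotan II plus saturating MCL0020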
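Test system: U2OS cells stably expressing human melanocortin 4 receptor (MC4R); also added: Melanotan II challenge; compound: 6.5 µM single dose; timing: 30-min compound preincubation, 1-h Melanotan II challenge, 1-h detection, room temperature; signal: Eu-cAMP/anti-cAMP TR-FRET, emission 671 nm; repeats: one well per compound, no replicates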
HTR2A ag – agonists of mouse serotonin 5-HT2A receptor (HTR2A); CHO-K1 mHTR2A beta-arrestin complementation, luminescence; percent of 30 µM serotonin response; activation, % at 7.6 µM; hit rate 0.66% among 360,000; AID 624169;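 active means activation above a run cutoff, the mean activation of all tested compounds plus 3 SD, cut at about 14% in these data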;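 further: 0% = plate median of compound wells and 100% = 30 µM serotonin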
TAAR1 agonist – agonists of human TAAR1. AID 624467. Q96RJ0. CHO RD-HGA16 TAAR1, Fluo-8 calcium fluorescence; vehicle wells 0%, saturating PEA agonist 100%. hit rate 0.99% among 360,000. activation, % at 3 µM;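 active means activation above the mean activation of all test compounds in the run plus 3 SD, cut at about 38% in these data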
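Signal – calcium-sensitive Fluo-8 signal, excitation 470-495, emission 515-575 nm · System – RD-HGA16 (CHO) cells co-expressing Gα16 and hTAAR1 · Incubation – 17-24 h seeding, 75 min 37 °C dye, 30 min RT · Compound dosing – 3 µM single concentration · Repeats – no replicates (n 1)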
TAAR1 antagonist – human TAAR1 antagonism. CHO RD-HGA16 TAAR1, Fluo-8 calcium fluorescence, antagonist. inhibition, % at 3 µM. hit rate 1.5% among 360,000. AID 624466;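 active means inhibition above a per-plate cutoff, the mean inhibition of test compounds on that plate plus 3 SD, cut at about 49% in these data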;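 further: 0% = DMSO plus EC80 beta-PEA response and 100% = DMSO alone without agonist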
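Test system – hTAAR1-expressing CHO RD-HGA16 cells, Gα16-coupled · Reagent – β-PEA at EC80 concentration, post-compound challenge · Compound dosing – 3 µM, single point · Timing – 140 s kinetic read after compound, 140 s after agonist · Detection – Fluo-8 intracellular calcium dye fluorescence, real-time kinetic reads · Control set – DMSO and EC80 PEA controls · Repeats – n of 1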
MC4R barr agon – agonists of human melanocortin 4 receptor (MC4R) beta-arrestin | activation, % at 8.9 µM | AID 540308 | hit rate 0.98% among 360,000 | U2OS MC4R beta-arrestin complementation, luminescence; percent of melanotan II response, DMSO zero | P32245;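 active means activation above a per-plate cutoff, the mean activation of sample wells on that plate plus 3 SD, cut at about 8% in these data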
Beta2AR agonist – activates human beta-2 adrenergic receptor causing internalization | AID 504454 | response, % (concentration not given with the values) | Am2.2-beta2AR cells, FAP receptor internalization, flow cytometry | hit rate 0.43% among 340,000 | P07550;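 active means response above a set limit, near 3 SD of response in nonfluorescent compounds, cut at about 42% in these data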
OPRM1 ag – counter-screen for mouse HTR2A agonists: human mu opioid receptor agonists; shares compounds with HTR2A ag; U2OS OPRM1 beta-arrestin PathHunter, luminescence; DMSO 0%, DAMGO 9.3 µM 100%; activation, % at 9.3 µM; hit rate 5.3% among 2,300; AID 624380;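 active means mean activation above the mean of DMSO-only wells plus 3 SD, cut at about 0.5% in these data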
Target sequence (P35372 whole entry, looked up): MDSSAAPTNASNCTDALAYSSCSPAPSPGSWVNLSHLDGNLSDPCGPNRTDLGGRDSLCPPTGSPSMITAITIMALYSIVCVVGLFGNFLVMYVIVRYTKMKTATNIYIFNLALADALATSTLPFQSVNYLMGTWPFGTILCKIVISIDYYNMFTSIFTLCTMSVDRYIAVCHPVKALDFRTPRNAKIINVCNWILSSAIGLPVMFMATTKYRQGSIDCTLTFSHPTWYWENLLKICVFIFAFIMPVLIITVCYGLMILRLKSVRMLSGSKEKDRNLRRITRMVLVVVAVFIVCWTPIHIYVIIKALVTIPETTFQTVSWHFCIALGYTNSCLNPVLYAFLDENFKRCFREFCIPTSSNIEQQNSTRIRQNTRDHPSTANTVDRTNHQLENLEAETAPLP
HTR2A ag conf – confirmation of mouse HTR2A serotonin receptor agonists; shares compounds with HTR2A ag; CHO-K1 PathHunter beta-arrestin recruitment, luminescence; DMSO 0%, 30 µM serotonin 100%; activation, % at 7.6 µM; hit rate 19% among 2,300; AID 624381;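 active means mean activation across triplicates above the hit threshold derived in the original primary screen, cut at about 15% in these data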
* = called active by the depositor.

For Cc1c(C=C2C(=O)N(C)C(=S)N(C)C2=O)c2ccccc2n1CC(=O)NCC1CCCO1 (stereo unspecified) the results were MC4R antag cAMP 10, HTR2A ag 0, TAAR1 agonist 1, TAAR1 antagonist -5, MC4R barr agon 2 and Beta2AR agonist 38.
Screening Cc1[nH]c2c(C(F)(F)F)cccc2c1CCN returned MC4R antag cAMP 3, HTR2A ag 48*, TAAR1 agonist 12, TAAR1 antagonist 0, MC4R barr agon -1, Beta2AR agonist 7, OPRM1 ag -1 and HTR2A ag conf 32*.
`CN1CCC(N(C)c2ccc(C(N)=O)cc2[N+](=O)[O-])CC1` gave MC4R antag cAMP -1, HTR2A ag 3, TAAR1 agonist 3, TAAR1 antagonist -16, MC4R barr agon 0 and Beta2AR agonist -5.
For CCCCC1(CC)COP(=O)(OCC(Cl)(Cl)Cl)OC1 (stereo unspecified) the results were MC4R antag cAMP 1, HTR2A ag 20*, TAAR1 agonist -1, TAAR1 antagonist -1, MC4R barr agon 0, Beta2AR agonist 11, OPRM1 ag 0 and HTR2A ag conf -3.
Screening O=C1NC(=O)N(CCc2ccc(F)cc2)C(=O)/C1=C\C=C\c1ccccc1 returned MC4R antag cAMP -2, HTR2A ag 5, TAAR1 agonist 2, TAAR1 antagonist -20, MC4R barr agon -3 and Beta2AR agonist 10.
CN1C(=O)C(=Cc2ccc(N3CCOCC3)o2)C(=O)N(C)C1=S was read as MC4R antag cAMP -11, HTR2A ag 1, TAAR1 agonist 8, TAAR1 antagonist -15, MC4R barr agon -2 and Beta2AR agonist -9.
For C[C@]12CC[C@H](O)C[C@@H]1CC[C@@H]1[C@@H]2CC[C@]2(C)C(=O)CC[C@@H]12 the results were MC4R antag cAMP 5, HTR2A ag 22*, TAAR1 agonist 4, TAAR1 antagonist 6, MC4R barr agon 2, Beta2AR agonist -10, OPRM1 ag -1 and HTR2A ag conf -4.
`CS(=O)(=O)CCN1CC2CCCC(C2)C1` gave MC4R antag cAMP 4, HTR2A ag -2, TAAR1 agonist 1, TAAR1 antagonist 0, MC4R barr agon -2 and Beta2AR agonist 8.
Screening CCCN1CCO[C@@H]2c3cc(O)ccc3OC[C@H]21 returned MC4R antag cAMP 2, HTR2A ag 58*, TAAR1 agonist 0, TAAR1 antagonist 3, MC4R barr agon -1, Beta2AR agonist 4, OPRM1 ag -1 and HTR2A ag conf 161*.
For CCCCCSc1cc(OC)c(CCN)cc1OC the results were MC4R antag cAMP -16, HTR2A ag 30*, TAAR1 agonist 41*, TAAR1 antagonist 2, MC4R barr agon 5, Beta2AR agonist -20, OPRM1 ag 0 and HTR2A ag conf 13.
Cc1ccc(C2N(c3cc(C)on3)C(=O)C3CCCN32)cc1 (stereo unspecified) was read as MC4R antag cAMP 3, HTR2A ag -3, TAAR1 agonist 8, TAAR1 antagonist -21, MC4R barr agon 0 and Beta2AR agonist 4.
`Cc1cc(C)n2c(Br)c(CN3CC4CC(C3)c3cccc(=O)n3C4)nc2n1` (stereo unspecified) gave MC4R antag cAMP 0, HTR2A ag 22*, TAAR1 agonist 2, TAAR1 antagonist -27, MC4R barr agon 0, Beta2AR agonist -14, OPRM1 ag -1 and HTR2A ag conf -4.
For O=S(=O)(c1cc(Cl)cc(Cl)c1)N1Cc2cc(-c3cccc(F)c3)ccc2-n2nncc2C1 the results were HTR2A ag 14*, TAAR1 agonist 3, TAAR1 antagonist -13, OPRM1 ag 0 and HTR2A ag conf -2.
O=C1NCN(c2ccccc2)C12CCN(C(c1nnnn1Cc1ccccc1)C1CC1)CC2 (stereo unspecified) was read as HTR2A ag 5, TAAR1 agonist 4 and TAAR1 antagonist 18.
CCOC(=O)c1ccc(NC(=O)N2C[C@@H]3C[C@@H](C2)c2cccc(=O)n2C3)cc1 was read as MC4R antag cAMP 11, HTR2A ag 25*, TAAR1 agonist 3, TAAR1 antagonist 0, MC4R barr agon -2, Beta2AR agonist 9, OPRM1 ag 0 and HTR2A ag conf -2.
`CN1C2CCC1C(C(=O)Oc1ccccc1)C(c1ccc(Cl)cc1)C2` (stereo unspecified) gave TAAR1 agonist 3 and TAAR1 antagonist 15.
`CCCCCCCSc1cc(OC)c(CCN(C)C)cc1OC` gave MC4R antag cAMP 1, HTR2A ag 34*, TAAR1 agonist 22, TAAR1 antagonist 14, MC4R barr agon 3, Beta2AR agonist 37, OPRM1 ag 0 and HTR2A ag conf 17*.
CN1/C(=C\C=Nc2ccccc2)C(C)(C)c2ccccc21 was read as MC4R antag cAMP 1, HTR2A ag 3, TAAR1 agonist 14, TAAR1 antagonist 1, MC4R barr agon -1 and Beta2AR agonist -18.
`CCCC[C@@H](C)C[C@@H](C)C(=O)N(C)[C@@H](CC(C)C)C(=O)N[C@H](C(=O)N(C)[C@H](C(=O)N1C[C@@H](O)C[C@H]1C(=O)N1C(=O)C=C[C@@H]1C)C(C)C)C(C)OC(C)=O` (stereo partly specified) gave MC4R antag cAMP -19, HTR2A ag 2, MC4R barr agon 2 and Beta2AR agonist 36.
`O=C1CCC2(O)C3Cc4ccc(O)c5c4C2(CCN3Cc2ccoc2)C1O5` (stereo unspecified) gave MC4R antag cAMP 3, HTR2A ag 7, TAAR1 agonist 4, TAAR1 antagonist -20 and MC4R barr agon 0.
CCN(CC)C(=O)N[C@H]1C[C@@H]2c3cccc4[nH]cc(c34)C[C@H]2N(C)C1 was read as MC4R antag cAMP 1, HTR2A ag 39*, TAAR1 agonist 2, TAAR1 antagonist 5, MC4R barr agon 0, Beta2AR agonist -4, OPRM1 ag -1 and HTR2A ag conf 93*.
CCOC(=O)[C@]12Cc3ccc(C)cc3[C@H]1N(C1CCCCC1)C(=O)c1cc(OC)ccc12 was read as HTR2A ag 5, TAAR1 agonist 3 and TAAR1 antagonist 15.
For CCN(CC)C(=O)c1ccc(NC(=O)COc2ccccc2F)cc1 the results were MC4R antag cAMP 2, HTR2A ag 7, TAAR1 agonist 0, TAAR1 antagonist 24, MC4R barr agon 1 and Beta2AR agonist 8.
